Activity calls are given as the source filed them. No cut-off for these calls is given here.
How the values were obtained:
HL-60 [1] = assay: Growth inhibition of human HL60 cells at 1 uM after 72 hrs by trypan blue exclusion assay; format: functional, cell-based
HL-60 [2] = assay: Inhibition of human HL60 cell proliferation after 72 hrs by trypan blue exclusion assay; format: functional
Procedure, shortened: (§1)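 HL-60 cells treated 72 h, then counted with trypan blue exclusion. IG50 is the concentration giving 50% inhibition of proliferation. IC50 is the concentration giving 50% loss of viability.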

HL-60 [3] = assay: Cytotoxicity against human HL60 cells after 72 hrs by trypan blue exclusion assay; format: functional, cell-based; conditions: HL-60, 72 h; procedure, shortened: as §1
P388 [4] = assay: Growth inhibition of mouse P388 cells after 72 hrs by trypan blue exclusion assay; format: functional
P388 [5] = assay: Growth inhibition of adriamycin-resistant mouse P388 cells after 72 hrs by trypan blue exclusion assay; format: functional
HL-60 [6] = assay: Cell cycle arrest in human HL60 cells assessed as accumulation at subG1 phase at 0.8 uM after 24 hrs using propidium iodide staining by flow cytometry; format: functional
Procedure, shortened: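 HL-60 cells exposed 24 h; propidium iodide staining, then flow cytometry. The subG1 population is scored as apoptotic cells. Mean ± SD from three independent experiments.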

HL-60 [7] = assay: Induction of apoptosis in human HL60 cells assessed as occurrence of nuclear shrinkage, blebbing and apoptotic bodies at 0.2 uM after 24 hrs by acridine orange and ethidium bromide staining; format: functional
Procedure, shortened: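 HL-60 cells exposed 12 h and 24 h, stained with acridine orange and ethidium bromide, and viewed by fluorescence microscopy. Cells showing nuclear shrinkage, blebbing or apoptotic bodies were scored apoptotic. Percentage taken from 300 cells counted. Mean ± SD of three independent experiments.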

HL-60 [8] = assay: Induction of apoptosis in human HL60 cells assessed as DNA fragmentation at 0.8 uM after 24 hrs using ethidium bromide staining by DNA gel electrophoresis; format: functional, cell-based
Procedure, shortened: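 HL-60 cells exposed 24 h. DNA resolved by gel electrophoresis and the fragmented DNA visualized by ethidium bromide staining.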

HL-60 [9] = assay: Cell cycle arrest in human HL60 cells assessed as accumulation at subG1 phase at 4 uM after 24 hrs using propidium iodide staining by flow cytometry; format: functional, cell-based
Procedure, shortened: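 HL-60 cells exposed 24 h; propidium iodide staining, flow cytometry; apoptotic cells scored as sub-G1 fraction. Three independent experiments, mean ± SD.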

HL-60 [10] = assay: Induction of apoptosis in human HL60 cells assessed as occurrence of nuclear shrinkage, blebbing and apoptotic bodies at 2 uM after 24 hrs by acridine orange and ethidium bromide staining; format: functional, cell-based
Procedure, shortened: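 HL-60 cells treated 12 h and 24 h; stained with acridine orange and ethidium bromide, fluorescence microscopy; cells with nuclear shrinkage, blebbing or apoptotic bodies counted as apoptotic among 300 cells observed; percentage calculated. Three independent experiments, mean ± SD.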

HL-60 [11] = assay: Induction of apoptosis in human HL60 cells assessed as DNA fragmentation at 4 uM after 24 hrs using ethidium bromide staining by DNA gel electrophoresis; format: functional, cell-based
Procedure, shortened: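 HL-60 cells treated 24 h; DNA fragmentation resolved by DNA gel electrophoresis and visualized after ethidium bromide staining.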

Compound	growth inhibition (GI) (HL-60 [1])	IG50 (HL-60 [2]) [µM]	IC50 (HL-60 [3]) [nM]	further results
COc1ccc(/C=C/C(=O)c2ccc(OCCO[C@H]3O[C@@H]4O[C@]5(C)CC[C@H]6[C@H](C)CC[C@@H]([C@H]3C)[C@@]46OO5)cc2)cc1OC	inactive	0.09	300	
C[C@H]1[C@@H](OCCOc2ccc(C(=O)/C=C/c3ccccc3Cl)cc2)O[C@@H]2O[C@]3(C)CC[C@H]4[C@H](C)CC[C@@H]1[C@@]24OO3	inactive	0.119	136	
C[C@H]1[C@@H](OCCOc2ccc(C(=O)/C=C/c3ccc4c(c3)OCO4)cc2)O[C@@H]2O[C@]3(C)CC[C@H]4[C@H](C)CC[C@@H]1[C@@]24OO3	inactive	0.059	89	IG50 (P388 [4]): 0.096 µM; IG50 (P388 [5]): 0.178 µM; Activity (HL-60 [6]): 80%; Activity (HL-60 [7]): 50%; Activity (HL-60 [8]): Active
C[C@H]1[C@@H](O)O[C@@H]2O[C@@]3(C)CC[C@H]4[C@H](C)CC[C@@H]1[C@@]24OO3 [ARTENIMOL]		0.73	2900	Activity (P388 [4]): 2.3 µM; Activity (HL-60 [9]): Active; Activity (HL-60 [10]): Active; Activity (P388 [5]): 1.51 µM; Activity (HL-60 [11]): Active
COc1ccc(/C=C/C(=O)c2ccc(OCCO[C@H]3O[C@@H]4O[C@]5(C)CC[C@H]6[C@H](C)CC[C@@H]([C@H]3C)[C@@]46OO5)cc2)cc1	inactive	0.214	147	
COc1cc(/C=C/C(=O)c2ccc(OCCO[C@H]3O[C@@H]4O[C@]5(C)CC[C@H]6[C@H](C)CC[C@@H]([C@H]3C)[C@@]46OO5)cc2)cc(OC)c1OC	inactive	0.07	219	
C[C@H]1[C@@H](OCCOc2ccc(C(=O)/C=C/c3ccc(Br)cc3)cc2)O[C@@H]2O[C@]3(C)CC[C@H]4[C@H](C)CC[C@@H]1[C@@]24OO3	inactive	0.04	80	Activity (P388 [4]): 0.098 µM; Activity (P388 [5]): 0.155 µM; Activity (HL-60 [6]): 80%; Activity (HL-60 [7]): 50%; Activity (HL-60 [8]): Active
CCOc1ccc(/C=C/C(=O)c2ccc(OCCO[C@H]3O[C@@H]4O[C@]5(C)CC[C@H]6[C@H](C)CC[C@@H]([C@H]3C)[C@@]46OO5)cc2)cc1	inactive	0.121	110	
C[C@H]1[C@H](OC(=O)COc2ccc(C(=O)/C=C/c3ccc(Cl)cc3)cc2)O[C@@H]2O[C@]3(C)CC[C@H]4[C@H](C)CC[C@@H]1[C@@]24OO3	inactive	0.276	537	
C[C@H]1[C@@H](OCCOc2ccc(C(=O)/C=C/c3ccccc3)cc2)O[C@@H]2O[C@]3(C)CC[C@H]4[C@H](C)CC[C@@H]1[C@@]24OO3	inactive	0.208	193	
COc1ccccc1/C=C/C(=O)c1ccc(OCCO[C@H]2O[C@@H]3O[C@]4(C)CC[C@H]5[C@H](C)CC[C@@H]([C@H]2C)[C@@]35OO4)cc1	inactive	0.165	134	
COc1ccc(/C=C/C(=O)c2ccc(OCC(=O)O[C@@H]3O[C@@H]4O[C@]5(C)CC[C@H]6[C@H](C)CC[C@@H]([C@H]3C)[C@@]46OO5)cc2)cc1	inactive	0.174	394	
C[C@H]1[C@@H](OCCOc2ccc(C(=O)/C=C/c3ccc(Cl)cc3)cc2)O[C@@H]2O[C@]3(C)CC[C@H]4[C@H](C)CC[C@@H]1[C@@]24OO3	inactive	0.106	130	
COc1cccc(/C=C/C(=O)c2ccc(OCCO[C@H]3O[C@@H]4C[C@]5(C)CC[C@H]6[C@H](C)CC[C@@H]([C@H]3C)[C@@]46OO5)cc2)c1OC	inactive	0.079	194	
COc1cccc2c1C(=O)c1c(O)c3c(c(O)c1C2=O)C[C@@](O)(C(=O)CO)C[C@@H]3O[C@H]1C[C@H](N)[C@H](O)[C@H](C)O1 [DOXORUBICIN]				IG50 (P388 [4]): 0.019 µM; IG50 (P388 [5]): 3.73 µM
O=C(/C=C/c1ccccc1)c1ccccc1	inactive			
C[C@H]1[C@H](OC(=O)COc2ccc(C(=O)/C=C/c3ccc(Br)cc3)cc2)O[C@@H]2O[C@]3(C)CC[C@H]4[C@H](C)CC[C@@H]1[C@@]24OO3	inactive	0.314	636	
CCOc1ccc(/C=C/C(=O)c2ccc(OCC(=O)O[C@@H]3O[C@@H]4O[C@]5(C)CC[C@H]6[C@H](C)CC[C@@H]([C@H]3C)[C@@]46OO5)cc2)cc1	inactive	0.286	734	
